These results are taken from ChEMBL document CHEMBL1146092, “Practical synthesis and evaluation of the biological activities of 1alpha,25-dihydroxyvitamin D3 antagonists, 1alpha,25-dihydroxyvitamin D3-26,23-lactams. Designed on the basis of the helix 12-folding inhibition hypothesis” (J Med Chem, 2006).

Experiment [1] has as its target T1, Vitamin D3 receptor (Gallus gallus) (UniProt O42392).
T1 sequence (whole entry): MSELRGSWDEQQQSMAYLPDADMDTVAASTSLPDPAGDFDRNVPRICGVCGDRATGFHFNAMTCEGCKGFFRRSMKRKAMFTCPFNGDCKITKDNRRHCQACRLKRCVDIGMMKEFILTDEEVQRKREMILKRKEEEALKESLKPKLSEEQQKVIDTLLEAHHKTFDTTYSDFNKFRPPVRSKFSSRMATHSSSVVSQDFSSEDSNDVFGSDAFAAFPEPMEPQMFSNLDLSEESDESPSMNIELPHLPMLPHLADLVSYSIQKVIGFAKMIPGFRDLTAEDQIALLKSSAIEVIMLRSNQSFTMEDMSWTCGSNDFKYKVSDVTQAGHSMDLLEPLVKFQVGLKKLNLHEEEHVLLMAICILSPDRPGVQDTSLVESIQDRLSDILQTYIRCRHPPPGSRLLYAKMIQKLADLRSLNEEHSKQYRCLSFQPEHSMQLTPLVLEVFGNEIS
Put plainly: Binding affinity to chick intestinal VDR relative to 1,25-D3. The method in brief:
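Competitive binding: receptor solution was incubated with [26,27-methyl-³H]-1,25-D3 (15 000 dpm, 180 Ci/mmol) and graded test compound in ethanol for 60 min at 25 °C. It was then cooled to 4 °C and precipitated with 40% PEG 6000, and the pellet was spun at 2260g for 60 min at 4 °C. Pellet radioactivity was counted by liquid scintillation. Affinity is expressed relative to 1,25-D3 = 100.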

Experiment [2] has as its target T2, Vitamin D3 receptor (Homo sapiens, UniProt P11473).
T2 sequence (P11473 whole entry): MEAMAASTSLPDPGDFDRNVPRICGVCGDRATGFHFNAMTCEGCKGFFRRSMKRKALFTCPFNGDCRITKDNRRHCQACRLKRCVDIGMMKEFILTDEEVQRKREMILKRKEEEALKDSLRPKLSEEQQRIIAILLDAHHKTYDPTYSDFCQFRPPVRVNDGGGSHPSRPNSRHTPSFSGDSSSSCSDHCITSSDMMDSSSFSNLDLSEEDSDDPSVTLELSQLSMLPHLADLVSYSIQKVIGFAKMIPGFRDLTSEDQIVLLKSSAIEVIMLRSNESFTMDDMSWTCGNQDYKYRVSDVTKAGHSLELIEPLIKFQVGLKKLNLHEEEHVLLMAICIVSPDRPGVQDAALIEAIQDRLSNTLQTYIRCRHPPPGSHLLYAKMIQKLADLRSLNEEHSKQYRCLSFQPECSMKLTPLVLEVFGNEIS
The experiment can be described thus: Antagonist activity assessed by differentiation of 1,25-D3-induced HL60 cells. The conditions noted are these: hl-60. Format: functional, cell-based. The method in brief: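 HL-60 cells in RPMI-1640 with 10% heat-inactivated FBS, seeded at 3 × 10³ cells/mL. Cells were given graded test compound in ethanol plus 1,25-D3 as the inducer, then cultured 96 h at 37 °C in 5% CO2 with no medium change. NBT (0.1%) and TPA (100 ng/mL) were added at final concentrations for 25 min at 37 °C. NBT-positive cells were counted on cytospin smears, and IC50 was taken.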

The target in experiment [3] is T3, Vitamin D3 receptor (Rattus norvegicus) (UniProt P13053).
T3 sequence (whole entry): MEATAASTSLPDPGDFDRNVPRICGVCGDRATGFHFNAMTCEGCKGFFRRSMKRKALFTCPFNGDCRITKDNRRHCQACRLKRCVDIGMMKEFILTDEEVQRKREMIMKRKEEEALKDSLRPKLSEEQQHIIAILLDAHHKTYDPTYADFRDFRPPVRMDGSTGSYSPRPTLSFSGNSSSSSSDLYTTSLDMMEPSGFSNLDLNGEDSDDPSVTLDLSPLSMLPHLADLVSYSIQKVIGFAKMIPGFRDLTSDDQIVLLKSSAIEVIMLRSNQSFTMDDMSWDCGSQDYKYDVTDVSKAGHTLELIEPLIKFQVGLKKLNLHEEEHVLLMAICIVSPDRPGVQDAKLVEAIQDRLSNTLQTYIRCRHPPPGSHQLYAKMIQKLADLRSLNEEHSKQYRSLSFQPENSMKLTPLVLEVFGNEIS
Put plainly: Inhibition of rat VDR mediated transactivation of luciferase in COS7 cells. Format: functional, cell-based. The conditions noted are these: COS-7.

The target of experiment [4] is T4, Vitamin D3 receptor (Homo sapiens) (UniProt P11473).
T4 sequence (whole entry): T2 sequence (P11473 whole entry)
The experiment can be described thus: Inhibition of human VDR mediated transactivation of luciferase in COS7 cells. The note with it: COS-7. Format: functional, cell-based.

In turn, `C=C1/C(=C\C=C2/CCC[C@@]3(C)C2CC[C@@H]3[C@H](C)C[C@H]2C[C@@](C)(O)C(=O)N2Cc2ccc(OC)cc2)C[C@@H](O)C[C@@H]1O` (stereo partly drawn) came in with an Activity in experiment [1] of 0.09%. Also, the IC50 entry in experiment [2] was “Not Active”. The molecule `C=C1/C(=C\C=C2/CCC[C@@]3(C)C2CC[C@@H]3[C@H](C)C[C@H]2C[C@@](C)(O)C(=O)N2CCc2ccccc2)C[C@@H](O)C[C@@H]1O` (stereo partly drawn) yielded an Activity in experiment [1] of 0.34%.

In turn, `C=C1/C(=C\C=C2/CCC[C@@]3(C)C2CC[C@@H]3[C@H](C)C[C@H]2C[C@](C)(O)C(=O)N2CCc2ccccc2)C[C@@H](O)C[C@@H]1O` (stereo partly drawn) returned an Activity in experiment [1] of 8%. Turning to `C=C1/C(=C\C=C2/CCC[C@@]3(C)C2CC[C@@H]3[C@H](C)C[C@@H]2C[C@@](C)(O)C(=O)N2CCCCc2ccccc2)C[C@@H](O)C[C@@H]1O` (stereo partly drawn), the Activity in experiment [1] was 0.3%. In addition, in experiment [2], the IC50 entry was “Not Active”. The matching figures for `C=C1/C(=C\C=C2/CCC[C@@]3(C)C2CC[C@@H]3[C@H](C)C[C@@H]2C[C@@](C)(O)C(=O)N2Cc2ccccc2)C[C@@H](O)C[C@@H]1O` (stereo partly drawn): 0.25% and “Not Active”. `C=C1/C(=C\C=C2/CCC[C@@]3(C)C2CC[C@@H]3[C@H](C)C[C@@H]2C[C@@](C)(O)C(=O)N2CCc2ccccc2)C[C@@H](O)C[C@@H]1O` (stereo partly drawn) came in with an Activity in experiment [1] of 0.51%. Moreover, the IC50 result in experiment [2] is given as “Not Active”. In turn, `C=C1/C(=C\C=C2/CCC[C@@]3(C)C2CC[C@@H]3[C@H](C)C[C@H]2C[C@](C)(O)C(=O)N2Cc2ccc(OC)cc2)C[C@@H](O)C[C@@H]1O` (stereo partly drawn) came in with an Activity in experiment [1] of 2.2%. The same measure, in the same setting: then `C=C1/C(=C\C=C2/CCC[C@@]3(C)C2CC[C@@H]3[C@H](C)C[C@H]2C[C@](C)(O)C(=O)N2CCCc2ccccc2)C[C@@H](O)C[C@@H]1O` (stereo partly drawn), with 0.68%. `C=C1/C(=C\C=C2/CCC[C@@]3(C)C2CC[C@@H]3[C@H](C)C[C@@H]2C[C@@](C)(O)C(=O)N2CCCc2ccccc2)C[C@@H](O)C[C@@H]1O` (stereo partly drawn) had an Activity in experiment [1] of 0.19%. Also, the IC50 result in experiment [2] was “Not Active”. For `C=C1/C(=C\C=C2/CCC[C@@]3(C)C2CC[C@@H]3[C@H](C)C[C@@H]2C[C@](C)(O)C(=O)N2CCCc2ccccc2)C[C@@H](O)C[C@@H]1O` (stereo partly drawn), the Activity in experiment [1] worked out at 0.03%. The IC50 entry in experiment [2] is reported as “Not Active”. Take `C=C1/C(=C\C=C2/CCC[C@@]3(C)C2CC[C@@H]3[C@H](C)C[C@@H]2C[C@](C)(O)C(=O)N2Cc2ccc(OC)cc2)C[C@@H](O)C[C@@H]1O` (stereo partly drawn): the Activity in experiment [1] is 0.1%. The IC50 result in experiment [2] is “Not Active”. `C=C1/C(=C\C=C2/CCC[C@@]3(C)C2CC[C@@H]3[C@H](C)C[C@H]2C[C@@](C)(O)C(=O)N2CCCCc2ccccc2)C[C@@H](O)C[C@@H]1O` (stereo partly drawn): in experiment [1], the Activity came out at 0.09%. Besides, the IC50 entry in experiment [2] was “Not Active”. The molecule `C=C1/C(=C\C=C2/CCC[C@@]3(C)C2CC[C@@H]3[C@H](C)C[C@@H]2C[C@](C)(O)C(=O)N2CCc2ccccc2)C[C@@H](O)C[C@@H]1O` (stereo partly drawn) returned an Activity in experiment [1] of 0.19%. In addition, in experiment [2], the IC50 result is reported as “Not Active”. Turning to `C=C1/C(=C\C=C2/CCC[C@@]3(C)C2CC[C@@H]3[C@H](C)C[C@@H]2C[C@@](C)(O)C(=O)N2Cc2ccc(OC)cc2)C[C@@H](O)C[C@@H]1O` (stereo partly drawn), the Activity in experiment [1] came to 0.3%. Besides, the IC50 result in experiment [2] is “Not Active”. With `C=C1/C(=C\C=C2/CCC[C@@]3(C)C2CC[C@@H]3[C@H](C)C[C@H]2C[C@](C)(O)C(=O)N2C(C)C)C[C@@H](O)C[C@@H]1O` (stereo partly drawn), in experiment [1], the Activity is 1.52%.

In experiment [1], `C=C1/C(=C\C=C2/CCC[C@@]3(C)C2CC[C@@H]3[C@H](C)C[C@@H]2C[C@](C)(O)C(=O)N2Cc2ccccc2)C[C@@H](O)C[C@@H]1O` (stereo partly drawn) registered an Activity of 0.25%. Moreover, in experiment [2], the IC50 entry was “Not Active”.

For `C=C1/C(=C\C=C2/CCC[C@@]3(C)C2CC[C@@H]3[C@H](C)C[C@H]2C[C@@](C)(O)C(=O)N2Cc2ccccc2)C[C@@H](O)C[C@@H]1O` (stereo partly drawn), in experiment [1], the Activity turned out to be 0.18%. Moreover, the IC50 result in experiment [2] is listed as “Not Active”. Regarding `C=C1/C(=C\C=C2/CCC[C@@]3(C)C2CC[C@@H]3[C@H](C)C[C@H]2C[C@](C)(O)C(=O)N2Cc2ccccc2)C[C@@H](O)C[C@@H]1O` (stereo partly drawn), the Activity result in experiment [3] was “Dose-dependent effect”; in experiment [1], 2.74%; in experiment [4], “Dose-dependent effect”. As for `C=C1/C(=C\C=C2/CCC[C@@]3(C)C2CC[C@@H]3[C@H](C)C[C@H]2C[C@@](C)(O)C(=O)N2C(C)C)C[C@@H](O)C[C@@H]1O` (stereo partly drawn), the Activity in experiment [1] stood at 0.14%. Further, the IC50 entry in experiment [2] is “Not Active”. For the molecule `C=C1/C(=C\C=C2/CCC[C@@]3(C)C2CC[C@@H]3[C@H](C)C[C@@H]2C[C@](C)(O)C(=O)N2CCCCc2ccccc2)C[C@@H](O)C[C@@H]1O` (stereo partly drawn), in experiment [1], the Activity stood at 0.1%. Also, the IC50 result in experiment [2] is listed as “Not Active”. With `C=C1/C(=C\C=C2/CCC[C@@]3(C)C2CC[C@@H]3[C@H](C)C[C@H]2C[C@@](C)(O)C(=O)N2CCCc2ccccc2)C[C@@H](O)C[C@@H]1O` (stereo partly drawn), the Activity in experiment [1] was 0.09%. In experiment [2], the IC50 entry was “Not Active”. The molecule `C=C1/C(=C\C=C2/CCC[C@@]3(C)C2CC[C@@H]3[C@H](C)C[C@@H]2C[C@@](C)(O)C(=O)N2C(C)C)C[C@@H](O)C[C@@H]1O` (stereo partly drawn) came in with an Activity in experiment [1] of 0.14%. In addition, in experiment [2], the IC50 result is “Not Active”.

In turn, `C=C1/C(=C\C=C2/CCC[C@@]3(C)C2CC[C@@H]3[C@H](C)C[C@@H]2C[C@](C)(O)C(=O)N2C(C)C)C[C@@H](O)C[C@@H]1O` (stereo partly drawn) yielded an Activity in experiment [1] of 0.11%. Also, the IC50 entry in experiment [2] was “Not Active”. For `C=C1/C(=C\C=C2/CCC[C@@]3(C)C2CC[C@@H]3[C@H](C)C[C@H]2C[C@](C)(O)C(=O)N2CCCCc2ccccc2)C[C@@H](O)C[C@@H]1O` (stereo partly drawn), in experiment [1], the Activity was found to be 5.24%.
